ChEMBL document CHEMBL4393692, “Thiazolidinone/thiazole based hybrids - New class of antitrypanosomal agents” (Eur J Med Chem, 2019)
Calls of active or inactive are those of the source. The rule behind the calls is not given here.

Tests used:
[1] = Selectivity index, ratio of IC50 for human AB943 cells to IC50 of bloodstream form of Trypanosoma brucei gambiense Feo; type: toxicity; conditions: read-out: Ratio IC50
Outline: (§1)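 Human primary fibroblasts grown in RPMI with 25 mM HEPES pH 7.3 and 10% FCS, 37°C, 5% CO2. After trypsinisation, seeded at 5000 cells/well and incubated 24 h. Then washed and exposed to two-fold drug dilutions, final DMSO below 1%, for 5 days. Resazurin added, fluorescence read (ex 530/em 590 nm) after 4 h. Growth inhibition vs DMSO control. SI = IC50 fibroblast / IC50 T. b. gambiense.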

[2] = system: Trypanosoma brucei gambiense; assay: Antitrypanosomal activity against bloodstream form of Trypanosoma brucei gambiense Feo reduction in parasite growth after 72 hrs by resazurin dye based fluorescence assay; type: functional, organism-based
Outline: (§2)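 Bloodstream parasites cultured in HMI9 with 10% FCS at 37°C under 5% CO2. Log-phase cells harvested at 3000xg, plated at 10^5 cells/ml with dilutions from 10 down to 0.625 µg/ml (DMSO stocks) for 72 h. Resazurin added at 45 µM final, fluorescence read after a further 4 h. Inhibition vs DMSO control. IC50 from dose-response curve, mean ± SD of three independent experiments.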

[3] = Cytotoxicity against human AB943 cells assessed as reduction in cell viability after 5 days resazurin dye based fluorescence assay; conditions: 120 h; outline: as §1
[4] = system: Trypanosoma brucei brucei; assay: Antitrypanosomal activity against bloodstream form of Trypanosoma brucei brucei 90-13 assessed as reduction in parasite growth at 10 ug/ml after 72 hrs by resazurin dye based fluorescence assay relative to control; type: functional; conditions: 90-13, 72 h
Outline: (§3)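 Bloodstream forms grown in HMI9 + 10% FCS, 37°C, 5% CO2. Log-phase cells harvested at 3000xg and seeded at 10^5 cells/ml, exposed to test substance from DMSO stock at a single screening level of 10 or 1 µg/mL for 72 h. Resazurin added (final 45 µM), 4 h more, then fluorescence read. Growth inhibition expressed against DMSO control.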

[5] = system: Trypanosoma brucei brucei; assay: Antitrypanosomal activity against bloodstream form of Trypanosoma brucei brucei 90-13 reduction in parasite growth at 1 ug/ml after 72 hrs by resazurin dye based fluorescence assay relative to control; type: functional; conditions: for inhibition at 1 µg/mL: 90-13, 72 h; outline: as §3
[6] = system: Trypanosoma brucei brucei; assay: Antitrypanosomal activity against bloodstream form of Trypanosoma brucei brucei 90-13 reduction in parasite growth after 72 hrs by resazurin dye based fluorescence assay; type: functional, organism-based; conditions: 90-13, 72 h; outline: as §2

| IC50 [2] [µM] | SMILES | selectivity ratio [1] | IC50 [3] [µM] | inhibition at 10 µg/mL [4] [%] | inhibition at 1 µg/mL [5] [%] | other results |
| --- | --- | --- | --- | --- | --- | --- |
| 0.745 | CCOC(=O)c1s/c(=N\N=C\c2c(-c3ccccc3)nc3sc(CC)nn23)n(-c2ccc(O)cc2)c1C | 69 | 51.5 | – | – | – |
| – | O=C(CC1S\C(=N/N=C/C=C/c2ccccc2)NC1=O)Nc1ccc([N+](=O)[O-])cc1 (stereo not given) | – | – | 56.1 | – | inhibition [5]: inactive |
| 0.23 | O=C1CS/C(=N\N=C\c2c(-c3ccccc3)[nH]c3ccccc23)N1 | 57 | 13.2 | – | – | – |
| – | O=C(CC1S/C(=N\N=C\c2c(-c3ccccc3)[nH]c3ccccc23)NC1=O)Nc1ccc(Cl)cc1 (stereo not given) | – | – | – | – | IC50 [6]: 9.16 µM |
| – | CC12CCC(C/C1=N/N=C1/NC(=O)C(CC(=O)Nc3ccc(Cl)cc3)S1)C2(C)C (stereo not given) | – | – | 97.8 | 14.1 | – |
| – | O=C(CC1S/C(=N\N=C2CCCCC2)NC1=O)Nc1ccc([N+](=O)[O-])cc1 (stereo not given) | – | – | 44.9 | – | inhibition [5]: inactive |
| 2.3 | O=[N+]([O-])c1ccc(-c2[nH]c3ccccc3c2/C=N/Nc2nc(-c3ccc(Br)cc3)cs2)cc1 | > 40 | > 96.5 | – | – | – |
| 2.82 | O=C(CC1S/C(=N\N=C\c2c(-c3ccccc3)[nH]c3ccccc23)NC1=O)c1ccccc1 (stereo not given) | – | – | – | – | IC50 [6]: 7.73 µM |
| 0.14 | CCC1S/C(=N\N=C\c2c(-c3ccc([N+](=O)[O-])cc3)[nH]c3ccccc23)N(c2ccc(O)cc2)C1=O (stereo not given) | 60 | 8.6 | – | – | – |
| – | O=C(O)CCNC(=O)CC1S/C(=N\N=C\c2c(-c3ccccc3)[nH]c3ccccc23)NC1=O (stereo not given) | – | – | – | – | IC50 [6]: 34.8 µM |
| 1.4 | O=C1C(CCO)S/C(=N\N=C\c2c(-c3ccc(Cl)cc3)[nH]c3ccccc23)N1Cc1ccco1 (stereo not given) | 4 | 6.23 | – | – | – |
| – | CC12CCC(C/C1=N/N=C1/NC(=O)C(CC(=O)Nc3ccc(Br)cc3)S1)C2(C)C (stereo not given) | – | – | 97 | – | inhibition [5]: inactive |
| – | O=C(CC1S/C(=N\N=C\c2c(-c3ccccc3)[nH]c3ccccc23)NC1=O)Nc1ccc(Br)cc1 (stereo not given) | – | – | – | – | IC50 [6]: 7.86 µM |
| – | COc1cc(/C=N/N=C2\SC(CC(=O)c3ccc(F)cc3)C(=O)N2c2ccc(O)cc2)ccc1OCC(=O)O (stereo not given) | – | – | 14.5 | 15.1 | – |
| 5.7 | C=CCSc1nn2c(/C=N/N=C3/NC(=O)C(CCOC(C)=O)S3)c(-c3ccccc3)nc2s1 (stereo not given) | 3 | 19.2 | – | – | – |
| – | O=C(O)CC1SC(N/N=C/C=C/c2ccccc2[N+](=O)[O-])=NC1=O (stereo not given) | – | – | 24.9 | 3.28 | – |
| – | O=C(CC1S\C(=N/N=C/C=C/c2ccccc2)N(c2ccc(O)cc2)C1=O)Nc1ccc(F)cc1 (stereo not given) | – | – | -8.23 | 1.18 | – |
| 0.652 | C=CCSc1nn2c(/C=N/N=c3/[nH]c(C)c(C(=O)OCC)s3)c(-c3ccccc3)nc2s1 | 7 | 4.33 | – | – | – |
| 0.66 | CCOC(=O)c1s/c(=N\N=C\c2c(-c3ccc([N+](=O)[O-])cc3)[nH]c3ccccc23)n(-c2ccc(O)cc2)c1C | 127 | 82.9 | – | – | – |
| – | O=C(CC1S/C(=N\N=C\c2c(-c3ccccc3)[nH]c3ccccc23)NC1=O)c1ccc(F)cc1 (stereo not given) | – | – | – | – | IC50 [6]: 10.6 µM |
| 1.2 | CCc1nn2c(/C=N/N=c3/[nH]c(-c4ccc(Br)cc4)cs3)c(-c3ccc([N+](=O)[O-])cc3)nc2s1 | > 70 | > 90 | – | – | – |
| – | O=C1N/C(=N/N=C/c2c(-c3ccccc3)[nH]c3ccccc23)SC1CCO (stereo not given) | – | – | – | – | IC50 [6]: 0.17 µM |
| – | Cc1ccc(NC(=O)CC2S/C(=N\N=C3\CC4CCC3(C)C4(C)C)NC2=O)cc1 (stereo not given) | – | – | 30 | 4.18 | – |
| – | O=C(CC1S/C(=N\N=C\c2c(-c3ccccc3)[nH]c3ccccc23)NC1=O)c1ccc2c(c1)CCCC2 (stereo not given) | – | – | – | – | IC50 [6]: 13.1 µM |

| IC50 [2] [µM] | SMILES | selectivity ratio [1] | IC50 [3] [µM] | inhibition at 10 µg/mL [4] [%] | inhibition at 1 µg/mL [5] [%] | other results |
| --- | --- | --- | --- | --- | --- | --- |
| – | O=C(CC1S\C(=N/N=C/C=C/c2ccccc2)NC1=O)c1ccc(F)cc1 (stereo not given) | – | – | 57.3 | 38.7 | – |
| 0.38 | CC(=O)OCCC1S/C(=N\N=C\c2c(-c3ccc(Cl)cc3)[nH]c3ccccc23)N(c2ccc(O)cc2)C1=O (stereo not given) | > 240 | > 90 | – | – | – |
| 0.639 | CCOC(=O)c1s/c(=N\N=C\c2c(-c3ccc([N+](=O)[O-])cc3)nc3sc(CC)nn23)n(-c2ccc(O)cc2)c1C | > 130 | > 80 | – | – | – |
| 0.476 | CCc1nn2c(/C=N/N=c3\scc(-c4ccc(Br)cc4)n3-c3ccc(O)cc3)c(-c3ccc(Br)cc3)nc2s1 | > 150 | > 70 | – | – | – |
| – | O=C(CC1S/C(=N\N=C2CCCCC2)NC1=O)c1ccc(F)cc1 (stereo not given) | – | – | 98.5 | 8.16 | – |
| 0.53 | CCOC(=O)c1sc(N/N=C/c2c(-c3ccc(Cl)cc3)[nH]c3ccccc23)nc1C | 39 | 20.5 | – | – | – |
| – | O=C(O)CCCNC(=O)CC1S/C(=N\N=C\c2ccco2)NC1=O (stereo not given) | – | – | 10 | 0.06 | – |
| – | O=C(O)CC1S\C(=N/N=C/C(Cl)=C/c2ccc([N+](=O)[O-])cc2)N(c2ccc(O)cc2)C1=O (stereo not given) | – | – | 25 | -1.57 | – |
| – | O=C(CC1S\C(=N/N=C/C=C/c2ccccc2)N(Cc2ccco2)C1=O)Nc1cccc(C(F)(F)F)c1 (stereo not given) | – | – | 98.9 | 5.06 | – |
| – | CCOC(=O)c1ccc(NC(=O)CC2S/C(=N\N=C\c3c(-c4ccccc4)[nH]c4ccccc34)NC2=O)cc1 (stereo not given) | – | – | – | – | IC50 [6]: 6.86 µM |
| – | C=CCN1C(=O)C(CC(=O)c2ccc(F)cc2)S/C1=N\N=C\c1ccccc1 (stereo not given) | – | – | 14.7 | 11.1 | – |
| – | O=C(CC1S/C(=N\N=C2CCCCC2)NC1=O)Nc1ccc(F)cc1 (stereo not given) | – | – | -4.66 | -4.65 | – |
| 3.6 | C=CCSc1nn2c(/C=N/N=C3\SC(CC)C(=O)N3c3ccc(O)cc3)c(-c3ccccc3)nc2s1 (stereo not given) | > 26 | > 90 | – | – | – |
| 0.51 | CCc1nn2c(/C=N/N=c3\scc(-c4ccc([N+](=O)[O-])cc4)n3-c3ccc(O)cc3)c(-c3ccc(Br)cc3)nc2s1 | > 150 | > 70 | – | – | – |
| 1 | CCc1nn2c(/C=N/N=C3\SC(CCOC(C)=O)C(=O)N3c3ccc(O)cc3)c(-c3ccc(Br)cc3)nc2s1 (stereo not given) | 11 | 11.2 | – | – | – |
| – | CC12CCC(C/C1=N/N=C1/NC(=O)C(CC(=O)c3ccc(F)cc3)S1)C2(C)C (stereo not given) | – | – | 42 | 36.1 | – |
| 0.82 | O=C1CS/C(=N\N=C\c2c(-c3ccc(Cl)cc3)[nH]c3ccccc23)N1c1ccc(O)cc1 | > 130 | > 100 | – | – | – |
| – | C=CCN1C(=O)C(CC(=O)c2ccc(F)cc2)S/C1=N\N=C\c1ccc(N(C)C)cc1 (stereo not given) | – | – | 14.7 | 11.1 | – |
| 1.49 | O=C1N/C(=N/N=C/c2c(-c3ccc(Cl)cc3)[nH]c3ccccc23)SC1CCO (stereo not given) | 7 | 8.96 | – | – | – |
| – | O=C(CC1S/C(=N\N=C\c2ccco2)NC1=O)c1ccc2c(c1)CCCC2 (stereo not given) | – | – | 10.9 | 9.82 | – |
| – | O=C(CC1S\C(=N/N=C/C=C/c2ccccc2)NC1=O)c1ccc2c(c1)CCCC2 (stereo not given) | – | – | 53.2 | 7.69 | – |
| 0.631 | C=CCSc1nn2c(/C=N/N=c3\sc(C(=O)OCC)c(C)n3-c3ccc(O)cc3)c(-c3ccccc3)nc2s1 | > 130 | > 80 | – | – | – |
| – | O=C(O)CCCCCNC(=O)CC1S/C(=N\N=C\c2c(-c3ccccc3)[nH]c3ccccc23)NC1=O (stereo not given) | – | – | – | – | IC50 [6]: 14 µM |
